The list is not random: actives were taken first. Their share in the collection is about 2.5%.
GRK2 aptamer HTS: compounds blocking aptamer binding on GRK2 – biochemical, human GRK2, bead flow cytometry, HTS, primary screen; Beta-adrenergic receptor kinase 1 (Homo sapiens), P25098; FAM-aptamer displacement from GRK2; 330,000 tested, 0.59% active; inhibition of aptamer binding, % at 10 µM;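 active = inhibition of aptamer binding above 40%, roughly 3 SD of noise, on plates passing a quality check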;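 note: median bead fluorescence of bound FAM aptamer so fluorescent compounds give negative values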
NadD inh: inhibitors of S. aureus NadD, primary screen, biochemical, colorimetric, uHTS; inhibition, % at 20 µM; Nicotinate-nucleotide adenylyltransferase NadD (Staphylococcus aureus N315); purified NadD enzyme, colorimetric absorbance read-out; 360,000 tested, 0.78% active; in the data active = inhibition above about 26%
ABHD5-PLIN5 inh: ABHD5-PLIN5 interaction inhibitors, primary screen, cell lysate, split luciferase complementation, luminescence. Perilipin-5 (Homo sapiens) + 1-acylglycerol-3-phosphate O-acyltransferase ABHD5 (Homo …. Split G. princeps luciferase complementation, 4 h. 360,000 tested, 0.78% active. inhibition, % at 4 µM;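 active = inhibition above the mean inhibition across every tested compound plus 3 SD, cut at about 22% in these data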;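 note: 0% = DMSO only wells and the 100% control is not disclosed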
Target sequence (Q00G26 whole entry, looked up): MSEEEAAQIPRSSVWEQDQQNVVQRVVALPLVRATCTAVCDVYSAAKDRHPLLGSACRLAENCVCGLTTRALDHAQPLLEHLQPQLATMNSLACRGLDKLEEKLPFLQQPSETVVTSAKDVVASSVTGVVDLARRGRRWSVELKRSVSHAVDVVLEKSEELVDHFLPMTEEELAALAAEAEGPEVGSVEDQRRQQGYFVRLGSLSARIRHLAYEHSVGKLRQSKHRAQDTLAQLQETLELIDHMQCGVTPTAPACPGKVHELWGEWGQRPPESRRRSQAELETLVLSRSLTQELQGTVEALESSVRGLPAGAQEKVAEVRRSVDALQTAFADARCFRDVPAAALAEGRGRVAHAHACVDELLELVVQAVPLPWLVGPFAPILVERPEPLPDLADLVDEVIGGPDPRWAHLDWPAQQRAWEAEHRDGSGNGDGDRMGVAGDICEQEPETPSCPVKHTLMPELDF
Target sequence (Q8WTS1 whole entry, looked up): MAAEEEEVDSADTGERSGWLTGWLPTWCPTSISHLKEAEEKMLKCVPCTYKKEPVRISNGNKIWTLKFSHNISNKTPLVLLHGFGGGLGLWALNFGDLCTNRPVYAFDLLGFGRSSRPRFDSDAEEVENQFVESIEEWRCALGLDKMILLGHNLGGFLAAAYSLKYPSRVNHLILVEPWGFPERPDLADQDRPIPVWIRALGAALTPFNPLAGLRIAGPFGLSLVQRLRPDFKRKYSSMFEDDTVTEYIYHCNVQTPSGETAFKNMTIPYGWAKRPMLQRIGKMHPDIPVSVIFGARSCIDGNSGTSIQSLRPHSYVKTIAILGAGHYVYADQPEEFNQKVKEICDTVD
SENP1 inh: human SENP1 catalytic domain inhibitors, primary screen, biochemical, FRET, uHTS; 360,000 tested, 0.21% active; Sentrin-specific protease 1 (Homo sapiens), Q9P0U3; recombinant SENP1 catalytic domain, CyPet-SUMO1-YPet FRET cleavage; inhibition, % at 10 µM;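 active = inhibition at least 30% at 10 µM, raw YFP signal under a set limit, fluorescence ratio 0.5 to 1.5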;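 note: 0% = enzyme with DMSO and 100% = no enzyme wells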
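material = recombinant human SENP1 catalytic domain, His6-tagged | quantity = 20 pM enzyme | reagent = 25 nM SUMO1 FRET substrate | compound dosing = 10 µM single point, 0.5% DMSO | timing = 50 min enzyme reaction, room temperature, light-protected | detection = FRET, CFP and YFP emission | control set = no-enzyme low, enzyme-DMSO high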
B2AR ag: beta2AR agonists driving receptor internalization, primary screen, cell-based, FAP fluorogen, flow cytometry. 340,000 tested, 0.43% active. response, % (no concentration beside the values). Am2.2-beta2AR cells. Beta-2 adrenergic receptor (Homo sapiens), P07550;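 active = response above a set limit, near 3 SD of response in nonfluorescent compounds, cut at about 42% in these data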
NadD conf: inhibitors of S. aureus NadD, confirmation, biochemical, colorimetric, single concentration | shares compounds with NadD inh | purified S. aureus NadD, colorimetric enzyme assay | inhibition, % at 20 µM | 2,000 tested, 13% active | AID 624309, 2012; in the data active = inhibition mostly above about 42%, no sharp cut-off; inactive = mostly below about 42%
Active calls of the source: *; · = not tested or not shown.

SMILES | GRK2 aptamer HTS | NadD inh | ABHD5-PLIN5 inh | SENP1 inh | B2AR ag | NadD conf
O=C(Cn1ncc(Cl)c(Cl)c1=O)NC1CCCCC1 | 0.0 | 7.1 | 1.6 | -1.4 | 14.7 | ·
CSC[C@H]1CN(CCc2ccccc2)C(=O)[C@@H]1CC(=O)Nc1ccc(Br)cc1 | · | -1.8 | -5.2 | -0.4 | · | ·
O=C1OC(c2cccs2)=N/C1=C\c1ccc(-c2cccc(Cl)c2)o1 | 5.0 | 46.0* | -0.6 | -14.6 | 8.6 | 7.9
CC(C)C[C@H]1CN([C@@H](Cc2ccc(O)cc2)CN2CCC[C@@H]2CN2C(=S)NC[C@@H]2Cc2ccccc2)C(=S)N1CCc1ccccc1 | · | 31.8* | 18.2 | 1.3 | · | 9.4
COc1ccc(/C=N/N=C2/NC(=O)C(CC(=O)O)S2)cc1OCc1ccc(Cl)cc1Cl (stereo not drawn) | 2.0 | 36.1* | -0.8 | 4.5 | -1.1 | 31.1
Cc1ccc(C(CCN(Cc2ccccc2)C(=O)c2ccco2)c2ccco2)cc1 (stereo not drawn) | 2.0 | 37.6* | 28.9* | -13.7 | 18.2 | 36.9
CC(C)=CCC/C(C)=C/CNC(=O)C[C@H]1C[C@H](C(=O)N2CCOCC2)[C@@]2(CCC3CCCC3)c3[nH]c4cc(-c5ccco5)ccc4c3CCN2C1=O | 0.0 | 45.9* | 8.2 | -60.7 | -3.4 | 11.5
O=C(COc1ccccc1)NCC(=O)N/N=C/c1ccc(Br)cc1 | 7.0 | 1.8 | -2.7 | 1.5 | 5.6 | ·
O=C(NCCc1ccccn1)c1nc(Cn2cc(Br)cn2)no1 | 0.0 | -7.6 | 0.9 | -0.4 | 5.8 | ·
O=[N+]([O-])c1ccc(C=NNC(=S)NN=Cc2ccc([N+](=O)[O-])cc2)cc1 | · | 34.6* | -10.2 | 5.6 | 5.7 | 4.9
Cc1ccc(-n2[nH]c(C)c(C=Nc3ccc(S(=O)(=O)Nc4nccs4)cc3)c2=O)cc1 | 6.0 | · | · | · | · | ·
O=C(CNc1cccc2ccccc12)N/N=C/c1ccccn1 | 2.0 | 47.7* | 5.4 | -34.6 | -3.5 | 1.0
O=C(/C=C/c1ccco1)NC(=S)Nc1ccc(O)c(-c2nc3ccccc3s2)c1 | 7.0 | 47.3* | 6.7 | -24.4 | -7.8 | 0.0
C=C(NC(=O)C(=C)NC(=O)c1csc(C2=NC3c4csc(n4)C4NC(=O)c5csc(n5)C([C@@](C)(O)C(C)O)NC(=O)C5CSC(=N5)/C(=C\C)NC(=O)C(C(C)O)NC(=O)c5csc(n5)[C@]3(CC2)NC(=O)C(C)NC(=O)C(=C)NC(=O)C(C)NC(=O)C(C(C)CC)NC2C=Cc3c(C(C)O)cc(nc3C2O)C(=O)OC4C)n1)C(N)=O (stereo partly drawn) | 8.0 | · | · | · | · | ·
COC(=O)c1ccc(Cn2nnc3c(=O)[nH]c(C4CCCN(S(=O)(=O)c5ccc(C)cc5)C4)nc32)cc1 (stereo not drawn) | 5.0 | 28.9* | 1.6 | 2.2 | 33.5 | 1.5
CN(C)/C=C1\C(=O)Nc2ccccc21 | 3.0 | 2.6 | -1.5 | 3.0 | -3.9 | ·
CN(C)c1ccc(/C=N\NC(=S)SCN2C(=O)C3CCC(C)(C2=O)C3(C)C)cc1 (stereo not drawn) | 2.0 | 29.3* | -4.2 | -19.5 | 5.0 | 16.8
CCc1nnc(NS(=O)(=O)c2ccc(N=Cc3c(C)[nH]n(-c4ccc(C)c(C)c4)c3=O)cc2)s1 | 0.0 | 37.3* | -6.7 | 3.0 | -5.3 | 55.2*
Cc1ccc(S(=O)(=O)Nc2ccc(Nc3nccn4c(-c5ccc6ccccc6c5)cnc34)cc2)cc1 | · | 41.0* | -0.6 | -32.5 | · | 52.7*
CCCc1cc2c(=O)c(-c3nc4ccccc4s3)c(COCC(=O)O)oc2cc1O | · | 29.8* | 2.6 | -25.3 | 4.2 | 30.3
Cc1ccc(Cn2nnc3c(=O)[nH]c(C4CCN(S(=O)(=O)c5ccc(S(=O)(=O)NC6CC6)cc5)CC4)nc32)cc1 | 1.0 | 30.8* | 7.5 | -0.8 | 1.1 | 43.8*
CN(C(=O)COC(=O)c1ccc(Br)c(S(=O)(=O)N2CCOCC2)c1)C1CCCCC1 | 0.0 | -1.1 | 4.2 | 0.9 | 2.0 | ·
COc1ccccc1NC(=O)c1nc(S(=O)(=O)Cc2ccccc2)ncc1Cl | 3.0 | -10.0 | 12.3 | -0.8 | 11.1 | ·
Cc1nc(N2CCN(c3ccccn3)CC2)c2c(C)c(C(=O)Nc3ccc(Br)cc3C)sc2n1 | 1.0 | 30.1* | -5.6 | 1.3 | 2.0 | 5.4
C=CCNC(=O)[C@H]1N2C(=O)c3ccccc3C2SC1(C)C (stereo partly drawn) | 3.0 | -7.1 | 3.4 | -1.8 | 0.1 | ·
SMILES | GRK2 aptamer HTS | NadD inh | ABHD5-PLIN5 inh | SENP1 inh | B2AR ag | NadD conf
Cc1ccc(S(=O)(=O)Nc2ccc(Nc3nccn4c(-c5ccccc5Oc5ccccc5)cnc34)cc2)cc1 | · | 36.2* | 4.7 | -28.9 | · | 63.8*
Cc1nn(Cc2c(Cl)cccc2Cl)c(C)c1NC(=O)c1cnn2c(C(F)F)cc(-c3ccccc3)nc12 | 0.0 | 43.1* | 3.6 | 0.3 | 1.1 | 1.0
O=C(CSc1ccccc1)NNC(=O)c1ccncc1 | · | -5.3 | -5.5 | 1.1 | 0.2 | ·
COc1ccc(-c2nn(-c3ccccc3)cc2C(=O)NC(=S)NNC(=O)c2ccncc2)cc1 | 3.0 | 58.4* | -20.2 | 1.0 | 11.0 | 38.4
Cc1ccc(-c2cnc3c(Nc4cccc(OC(F)(F)C(F)F)c4)nccn23)cc1 | · | 4.7 | -2.5 | -15.5 | · | ·
CC(C)C[C@@H](CNCC(=O)[C@H](Cc1c[nH]c2ccccc12)NC(=O)c1[nH]cnc1C(=O)N[C@H](CN)CC(C)C)NC(=O)c1nc[nH]c1C(=O)N[C@@H](CC(=O)O)C(=O)O | · | 31.2* | 6.8 | -58.1 | -7.3 | 45.4
CCCCC/C=C/C1=CC(=O)C[C@H](c2ccc(OC)cc2)C1 | 1.0 | 1.7 | 3.7 | -3.5 | -2.6 | ·
COc1ccc(-c2csc(NC(=O)c3cc(-c4cccs4)nc4ccccc34)n2)c(OC)c1 | 1.0 | 34.5* | -8.5 | 0.4 | -3.7 | 10.4
O=S1(=O)CCN(c2ccccc2CC(c2c[nH]c3ccccc23)c2c[nH]c3ccccc23)CC1 | · | 17.1 | 5.0 | 0.7 | 6.1 | ·
CCn1c2ccccc2c2cc(N=C3SC(CC(=O)Nc4ccccc4)C(=O)N3C)ccc21 (stereo not drawn) | 0.0 | 30.7* | -1.5 | 1.5 | 5.0 | 19.1
Cc1cc2cc(CNC(=S)NC3CCCCC3)ccc2n1C | 26.0 | 33.9* | 4.0 | -10.9 | 0.6 | 5.7
Cc1ccc2nc(N(CCCN(C)C)C(=O)CS(=O)(=O)c3ccccc3)sc2c1 | 0.0 | -7.6 | -3.1 | 0.8 | 4.1 | ·
O=C1Nc2ccccc2C1=Nc1ccc(S(=O)(=O)Nc2nccs2)cc1 | 3.0 | 53.8* | -1.5 | -0.7 | 6.5 | 74.0*
CCN(CC(=O)Nc1cc(Cl)ccc1C)C(=O)c1ccc(N2CCCC2=O)cc1 | 0.0 | 7.1 | -11.4 | 2.6 | -2.6 | ·
Cc1cc(C)c2nc(NNC(=O)c3cc(-c4cccs4)nc4ccccc34)sc2c1 | 0.0 | 50.8* | 5.7 | -32.2 | 11.8 | 2.0

Assay outcomes as filed in PubChem BioAssay.
